We go through 15 compounds from ChEMBL document CHEMBL1154778, “Synthesis and biological evaluation of C-5 methyl substituted 4-arylthio and 4-aryloxy-3-Iodopyridin-2(1H)-one type anti-HIV agents” (J Med Chem, 2009).

The subject of assay [1] is Human immunodeficiency virus 1. The assay is described as follows: Antiviral activity against HIV1 HXB2 harboring Y181C mutant reverse transcriptase infected in human MT4 cells after 5 days by MTT assay. The following applies: Human immunodeficiency virus 1, HXB2, MT4, 120 h. It is filed as functional, organism-based. In a few lines:
(§1)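 Mutant viruses were made by recombining the mutant PR-RT sequence into a PR-RT-deleted HIV-1 HXB2 proviral clone. MT4 cells were grown in RPMI 1640 with 10% FCS and antibiotics. Virus at 200 CCID50/well and 30000 cells/well were incubated with varied compound concentrations for 5 days at 37 °C, 5% CO2. MTT viability gave IC50, the concentration giving 50% infection versus the drug-free control.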
On the technique in general: Tetrazolium dyes change colour on reduction, which living cells bring about.

Assay [2] can be described thus: Selectivity index, ratio of CC50 for human MT4 cells to IC50 for HIV-1 LAI harboring wild type reverse transcriptase infected in human MT4 cells. It is filed as functional. The method, boiled down: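 Cytotoxicity was measured in mock-infected MT4 cultures (30000 cells/well) given the same compound concentration range, run in parallel with the infected cultures for 5 days at 37 °C, 5% CO2, with MTT viability. CC50 was the concentration reducing viability by 50% versus the drug-free control. SI was CC50 divided by IC50 against HIV-1 LAI.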

Assay [3] concerns Human immunodeficiency virus 1. The assay is described as follows: Antiviral activity against HIV1 HXB2 harboring Y188L mutant reverse transcriptase infected in human MT4 cells after 5 days by MTT assay. It is filed as functional, organism-based. To be noted: Human immunodeficiency virus 1, HXB2, MT4, 120 h. The method, boiled down:
as §1

The subject of assay [4] is Human immunodeficiency virus 1. The assay is described as follows: Antiviral activity against HIV1 HXB2 harboring K103N mutant reverse transcriptase infected in human MT4 cells after 5 days by MTT assay. The following applies: Human immunodeficiency virus 1, HXB2, MT4, 120 h. It is filed as functional, organism-based. The method, boiled down:
as §1

Assay [5] has as its system Human immunodeficiency virus 1. The assay is described as follows: Antiviral activity against HIV-1 LAI harboring wild type reverse transcriptase infected in human MT4 cells after 5 days by MTT assay. The following applies: Human immunodeficiency virus 1, LAI, MT4, 120 h. It is filed as functional, organism-based. The method, boiled down: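 MT4 cells were kept in RPMI 1640 with 10% fetal calf serum and antibiotics at 37 °C, 5% CO2. A range of compound concentrations was incubated with HIV-1 LAI at 200 CCID50/well and 30000 MT4 cells/well for 5 days at 37 °C. Cell viability was read by MTT, and IC50 was the concentration giving 50% infection versus the drug-free control.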

The IC50 is the point on the concentration scale where inhibition reaches its midpoint. A lower IC50 goes with inhibition by little substance. Consider `Cc1cc(C)cc(Oc2c(CN3CC=CC3)c(C)[nH]c(=O)c2I)c1`, for which the IC50 in assay [1] worked out at 50.1 nM; in assay [3], 125 nM; in assay [4], 7.94 nM; in assay [5], 3.98 nM. Also, in assay [2], the “Ratio CC50/IC50” value was determined as 15848.
Take `Cc1cc(C)cc(Oc2c(CO)c(C)[nH]c(=O)c2I)c1`: the IC50 was found to be 158 nM in assay [1], 3160 nM in assay [3], 158 nM in assay [4] and 5 nM in assay [5]. The “Ratio CC50/IC50” value in assay [2] is recorded as greater than 19953.
As to `Cc1cc(C)cc(Oc2c(COCc3ccsc3)c(C)[nH]c(=O)c2I)c1`, the IC50 stood at 25.1 nM in assay [1], 100 nM in assay [3], 25.1 nM in assay [4] and 5 nM in assay [5]. Also, in assay [2], the “Ratio CC50/IC50” value was greater than 19953.
`Cc1cc(C)cc(Oc2c(CN3CCCC(C#N)C3)c(C)[nH]c(=O)c2I)c1` (stereo not given): the IC50 worked out at 31.6 nM in assay [1], 199 nM in assay [3], 6.3 nM in assay [4] and 3.98 nM in assay [5]. In addition, in assay [2], the “Ratio CC50/IC50” value is on record as 19953.
With `Cc1cc(C)cc(Oc2c(Cn3cncc3C)c(C)[nH]c(=O)c2I)c1`, the IC50 in assay [1] is 31.6 nM; in assay [3], 125 nM; in assay [4], 10 nM; in assay [5] it was 5.01 nM. Also, the “Ratio CC50/IC50” value in assay [2] is reported as greater than 19952.
The corresponding values for `Cc1cc(C)cc(Sc2c(CSc3nccs3)c(C)[nH]c(=O)c2I)c1` are 199 nM, 3160 nM, 7.94 nM, 5.01 nM and 15849.
The corresponding values for `COC1CCCN(Cc2c(C)[nH]c(=O)c(I)c2Sc2cc(C)cc(C)c2)C1` (stereo not given) are 25.1 nM, 125 nM, 3.16 nM, 5.01 nM and greater than 19953.
The corresponding values for `Cc1cc(C)cc(Sc2c(Cn3nc(CC#N)nc3C)c(C)[nH]c(=O)c2I)c1` are 39.8 nM, 199 nM, 25.1 nM, 5.01 nM and greater than 19953.
Consider `Cc1cc(C)cc(Sc2c(Cc3ccc[nH]3)c(C)[nH]c(=O)c2I)c1`, for which the IC50 in assay [1] was determined as 10 nM; in assay [3], 50.1 nM; in assay [4] it was 0.5 nM; in assay [5] it was 3.98 nM. The “Ratio CC50/IC50” value in assay [2] is listed as greater than 25119.
As to `COC1CCN(Cc2c(C)[nH]c(=O)c(I)c2Sc2cc(C)cc(C)c2)CC1`, the 50% inhibitory concentration (IC50) in assay [1] was determined as 199 nM; in assay [3], 2000 nM; in assay [4], 12.5 nM; in assay [5], 3.98 nM. In addition, in assay [2], the “Ratio CC50/IC50” value came out at 10000.
The matching figures for `Cc1cc(C)cc(Oc2c(Cn3cnc(C)n3)c(C)[nH]c(=O)c2I)c1`: 31.6 nM, 125 nM, 15.8 nM, 3.98 nM and greater than 25118.
The corresponding values for `Cc1cc(C)cc(Oc2c(Cn3cccn3)c(C)[nH]c(=O)c2I)c1` are 31.6 nM, 316 nM, 6.3 nM, 5.01 nM and greater than 19952.
The corresponding values for `Cc1cc(C)cc(Oc2c(CSC(C)C)c(C)[nH]c(=O)c2I)c1` are 39.8 nM, 316 nM, 12.5 nM, 5 nM and greater than 19953.
With `Cc1cc(C)cc(Oc2c(CN(C)Cc3ccco3)c(C)[nH]c(=O)c2I)c1`, the IC50 came out at 39.8 nM in assay [1], 251 nM in assay [3], 31.6 nM in assay [4] and 5.01 nM in assay [5]. In assay [2], the “Ratio CC50/IC50” value is given as 12589.
The corresponding values for `COCCC1CN(Cc2c(C)[nH]c(=O)c(I)c2Sc2cc(C)cc(C)c2)CCO1` (stereo not given) are 63 nM, 398 nM, 5.01 nM, 3.98 nM and 12589.
